Experimental data: publication PMC9162962 (European Journal of Medicinal Chemistry, 2022)

Legend:
SARS-CoV-2 M^pro [1] = molecular target: T1, SARS-CoV-2 M^pro (Severe acute respiratory syndrome coronavirus 2, UniProt P0DTD1); type: biochemical
SARS-CoV-2 M^pro [2] = molecular target: T1, SARS-CoV-2 M^pro; experiment: Mass spectrometry; type: binding; conditions: 2 μM protease, 15 μM compound, on ice 3 h
Method in brief: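 Mpro–test compound mixture kept on ice for 3 h, then run on a quadrupole-TOF LC-MS/MS system. Raw mass signal deconvoluted to total intact protein mass to detect adduct formation. Protein was recombinant, E. coli-expressed.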

SARS-CoV-2 M^pro [3] = molecular target: T1, SARS-CoV-2 M^pro; experiment: Enzymatic reversibility assay; type: biochemical; conditions: 10 μM Mpro, 100 μM compound, 180 min
Method in brief: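 Recombinant Mpro (10 μM), E. coli-expressed, held with 100 μM test compound for 180 min, then split into four portions given different numbers of ultrafiltration rounds. Retained protease diluted to 0.5 μM final; activity measured; triplicates averaged.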

Vero cells = conditions: MTT
MDCK cells = conditions: MTT
SARS-CoV-2 = conditions: lungs and nose of SARS-CoV-2 infected mice; cited from earlier work

NC(=S)N/N=C/c1ccc(-c2ccc(C(=O)O)c(O)c2)o1 [F8–B6, (E)-4-(5-((2-carbamothioylhydrazono)methyl)furan-2-yl)-2-hydroxybenzoic acid]
Mechanism of inhibition (overall, kinetic and mass spectrometry studies) (SARS-CoV-2 M^pro [1]): reversible covalent inhibitor | Type of inhibition from Lineweaver-Burk plot (SARS-CoV-2 M^pro [1]; enzymatic kinetic assay, 3 h preincubation, varied substrate): non-competitive inhibitor | Effect of prolonged incubation on inhibition (SARS-CoV-2 M^pro [1]; incubation 5, 30, 180 min (Fig. S3A-C)): time-dependent increase of inhibition activity | Covalent binding by LC-MS/MS (SARS-CoV-2 M^pro [2]): covalently bonded | Reversibility of inhibition after ultrafiltration (SARS-CoV-2 M^pro [3]): reversible inhibitor

NC(=S)N/N=C/c1ccc(Cc2ccccc2)o1 [F8–B22, (E)-2-((5-benzylfuran-2-yl)methylene)hydrazine-1-carbothioamide]
Potency relative to initial compound F8 (SARS-CoV-2 M^pro [1]; ratio of IC50 values): 13 fold | Cytotoxicity in Vero cells (Vero cells): low cytotoxicity | Cytotoxicity in MDCK cells (MDCK cells): low cytotoxicity

Cc1ccc(NC(=O)c2ccc(CN3CCN(C)CC3)cc2)cc1Nc1nc(-c2cccnc2)cs1 [Masitinib]
Effect on coronavirus replication in infected mice (SARS-CoV-2): block the replication of coronavirus in the lungs and nose
